Results from ChEMBL document CHEMBL1153988 (J Med Chem, 2009).

Experiments:
Mus musculus [1] = experiment: Anticonvulsant activity in CF1 albino mouse assessed as protection against maximal electroshock-induced seizures at 50 mg/kg, ip after 4 hrs; type: functional, organism-based; parameters: dose 50 mg/kg
How it was run: (§1)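 Adult male CF no. 1 albino mice (18-25 g). Test compound suspended in 0.5% methylcellulose and given intraperitoneally at 0.01 mL/g body weight. Maximal electroshock challenge at the stated time. Read-out is the number of animals protected over the number tested; neurotoxicity is scored in parallel.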

Mus musculus [2] = experiment: Anticonvulsant activity in CF1 albino mouse assessed as protection against maximal electroshock-induced seizures at 50 mg/kg, ip after 0.5 hrs; type: functional, organism-based; parameters: dose 50 mg/kg; how it was run: as §1
Mus musculus [3] = experiment: Anticonvulsant activity in CF1 albino mouse assessed as protection against scMet-induced seizures at 50 mg/kg, ip after 0.5 hrs; type: functional, organism-based; parameters: dose 50 mg/kg
How it was run: (§2)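 Adult male CF no. 1 albino mice (18-25 g) dosed intraperitoneally with compound suspended in 0.5% methylcellulose (0.01 mL/g). Convulsant challenge given subcutaneously as a 0.85% pentylenetetrazol solution in 0.9% saline. Read-out is animals protected over animals tested, with neurotoxicity scored in parallel.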

Mus musculus [4] = experiment: Anticonvulsant activity in CF1 albino mouse assessed as protection against scMet-induced seizures at 50 mg/kg, ip after 4 hrs; type: functional, organism-based; parameters: dose 50 mg/kg; how it was run: as §2
Mus musculus [5] = experiment: Neurotoxicity in CF1 albino mouse at 50 mg/kg, ip after 4 hrs; type: toxicity, organism-based; parameters: dose 50 mg/kg, route intraperitoneal; conditions: in vivo
How it was run: (§3)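 Male CF no. 1 albino mice (18-25 g) received a single ip dose as a suspension in 0.5% methylcellulose. The read-out was the number of animals showing neurotoxicity (minimal motor impairment) over the number tested.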

Mus musculus [6] = experiment: Anticonvulsant activity in CF1 albino mouse assessed as protection against maximal electroshock-induced seizures at 150 mg/kg, ip after 4 hrs; type: functional, organism-based; parameters: dose 150 mg/kg; how it was run: as §1
Mus musculus [7] = experiment: Anticonvulsant activity in CF1 albino mouse assessed as protection against maximal electroshock-induced seizures at 450 mg/kg, ip after 4 hrs; type: functional, organism-based; parameters: dose 450 mg/kg; how it was run: as §1
Mus musculus [8] = experiment: Anticonvulsant activity in CF1 albino mouse assessed as protection against scMet-induced seizures at 150 mg/kg, ip after 0.5 hrs; type: functional, organism-based; parameters: dose 150 mg/kg; how it was run: as §2
Mus musculus [9] = experiment: Anticonvulsant activity in CF1 albino mouse assessed as protection against scMet-induced seizures at 450 mg/kg, ip after 0.5 hrs; type: functional, organism-based; parameters: dose 450 mg/kg; how it was run: as §2
Mus musculus [10] = experiment: Anticonvulsant activity in CF1 albino mouse assessed as protection against scMet-induced seizures at 150 mg/kg, ip after 4 hrs; type: functional, organism-based; parameters: dose 150 mg/kg; how it was run: as §2
Mus musculus [11] = experiment: Anticonvulsant activity in CF1 albino mouse assessed as protection against scMet-induced seizures at 450 mg/kg, ip after 4 hrs; type: functional, organism-based; parameters: dose 450 mg/kg; how it was run: as §2
Mus musculus [12] = experiment: Neurotoxicity in CF1 albino mouse at 450 mg/kg, ip after 0.5 hrs; type: toxicity, organism-based; parameters: dose 450 mg/kg, route intraperitoneal; conditions: in vivo; how it was run: as §3
Mus musculus [13] = experiment: Neurotoxicity in CF1 albino mouse at 150 mg/kg, ip after 4 hrs; type: toxicity, organism-based; parameters: dose 150 mg/kg, route intraperitoneal; conditions: in vivo; how it was run: as §3
Mus musculus [14] = experiment: Anticonvulsant activity in CF1 albino mouse assessed as protection against maximal electroshock-induced seizures at 150 mg/kg, ip after 0.5 hrs; type: functional, organism-based; parameters: dose 150 mg/kg; how it was run: as §1
Mus musculus [15] = experiment: Anticonvulsant activity in CF1 albino mouse assessed as protection against maximal electroshock-induced seizures at 450 mg/kg, ip after 0.5 hrs; type: functional, organism-based; parameters: dose 450 mg/kg; how it was run: as §1
Mus musculus [16] = experiment: Neurotoxicity in CF1 albino mouse at 50 mg/kg, ip after 0.5 hrs; type: toxicity, organism-based; parameters: dose 50 mg/kg, route intraperitoneal; conditions: in vivo; how it was run: as §3
Mus musculus [17] = experiment: Neurotoxicity in CF1 albino mouse at 150 mg/kg, ip after 0.5 hrs; type: toxicity, organism-based; parameters: dose 150 mg/kg, route intraperitoneal; conditions: in vivo; how it was run: as §3
Mus musculus [18] = experiment: Neurotoxicity in CF1 albino mouse at 450 mg/kg, ip after 4 hrs; type: toxicity, organism-based; parameters: dose 450 mg/kg, route intraperitoneal; conditions: in vivo; how it was run: as §3
Mus musculus [19] = experiment: Anticonvulsant activity in ip dosed CF1 albino mouse assessed as protection against maximal electroshock-induced seizures; type: functional
How it was run: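 Male CF no. 1 albino mice (18-25 g) were dosed ip in 0.5% methylcellulose and tested by maximal electroshock. Doses were varied to give 3-4 points between 0% and 100% protection. ED50 with 95% confidence interval came from probit analysis.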

Mus musculus [20] = species: Mus musculus; experiment: Protective index, ratio of TD50 for CF1 albino mouse to ED50 for maximal electroshock-induced CF1 albino seizure mouse model; type: functional
How it was run: (§4)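 Ratio of TD50 to ED50 (MES or scMet) in male CF no. 1 mice (18-25 g) given ip doses in 0.5% methylcellulose. TD50 comes from minimal motor impairment: the dose was varied until four points lay between no impairment and all animals impaired. Both TD50 and ED50 were derived by probit analysis with 95% confidence intervals.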

Mus musculus [21] = experiment: Anticonvulsant activity in ip dosed CF1 albino mouse assessed as protection against scMet-induced seizures; type: functional
How it was run: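 Adult male CF no. 1 albino mice (18-25 g) dosed ip with compound suspended in 0.5% methylcellulose (0.01 mL/g body weight). Seizures were induced by subcutaneous pentylenetetrazol, given as a 0.85% solution in 0.9% saline. ED50 was found by varying the dose to give 3-4 points between 0% and 100% protection, then probit analysis with 95% confidence intervals.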

Mus musculus [22] = species: Mus musculus; experiment: Protective index, ratio of TD50 for CF1 albino mouse to ED50 for scMet-induced CF1 albino seizure mouse model; type: functional; how it was run: as §4
Mus musculus [23] = experiment: Neurotoxicity in ip dosed CF1 albino mouse assessed as minimal motor impairment; type: toxicity, organism-based; conditions: mouse, in vivo
How it was run: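 Mice: male CF no. 1 albino (18-25 g), ip dosing in 0.5% methylcellulose. Minimal motor impairment was scored, with doses varied to give four points between no impairment and all animals impaired.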

Rattus norvegicus [24] = experiment: Anticonvulsant activity in po dosed albino Sprague-Dawley rat assessed as protection against maximal electroshock-induced seizures; type: functional
Rattus norvegicus [25] = species: Rattus norvegicus; experiment: Protective index, ratio of TD50 for albino Sprague-Dawley rat to ED50 for maximal electroshock-induced albino Sprague-Dawley rat seizure model; type: functional
How it was run: (§5)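 Protective index is the rat TD50 (minimal motor impairment) divided by the ED50 in the MES or sc pentylenetetrazol test. Male Sprague-Dawley rats were dosed orally in 0.5% methylcellulose, and both values came from probit analysis.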

Rattus norvegicus [26] = experiment: Anticonvulsant activity in po dosed albino Sprague-Dawley rat assessed as protection against scMet-induced seizures; type: functional
How it was run: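 Male Sprague-Dawley albino rats (100-150 g) were dosed orally in 0.5% methylcellulose and tested by MES or by sc pentylenetetrazol (2.82% in 0.9% saline). Doses were varied to give 3-4 points between 0% and 100% protection. ED50 and 95% confidence intervals came from probit analysis.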

Rattus norvegicus [27] = species: Rattus norvegicus; experiment: Protective index, ratio of TD50 for albino Sprague-Dawley rat to ED50 for scMet-induced albino Sprague-Dawley rat seizure model; type: functional; how it was run: as §5
[28] = Neurotoxicity in po dosed albino Sprague-Dawley rat assessed as minimal motor impairment; type: toxicity, organism-based; conditions: in vivo
How it was run: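 Rats: male Sprague-Dawley (100-150 g), oral dosing in 0.5% methylcellulose. Doses were varied to give four points between no minimal motor impairment and all animals impaired. TD50 and 95% confidence intervals came from probit analysis.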

Mus musculus [29] = experiment: Anticonvulsant activity in ip dosed CF1 albino mouse assessed as protection against 32 mA current-induced seizure by 6Hz psychomotor seizure test; type: functional
How it was run: (§6)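 In the 6 Hz psychomotor seizure test, male CF no. 1 albino mice (18-25 g) received the compound ip in 0.5% methylcellulose. Stimulation was at 32 or 44 mA. Doses were varied to give 3-4 points between 0% and 100% protection, and ED50 with 95% confidence interval came from probit analysis.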

Mus musculus [30] = species: Mus musculus; experiment: Protective index, ratio of TD50 for CF1 albino mouse to ED50 for 32 mA current-induced CF1 albino mouse seizure model; type: functional
How it was run: (§7)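 Protective index is the mouse TD50 (minimal motor impairment) divided by the 6 Hz test ED50 at 32 or 44 mA. Male CF no. 1 mice were dosed ip in 0.5% methylcellulose, and values came from probit analysis.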

Mus musculus [31] = experiment: Anticonvulsant activity in ip dosed CF1 albino mouse assessed as protection against 44 mA-current-induced seizure by 6Hz psychomotor seizure test; type: functional; how it was run: as §6
Mus musculus [32] = species: Mus musculus; experiment: Protective index, ratio of TD50 for CF1 albino mouse to ED50 for 44 mA-current-induced CF1 albino mouse seizure model; type: functional; how it was run: as §7

| Structure (SMILES) | Activity (Mus musculus [1]) | Activity (Mus musculus [2]) | Activity (Mus musculus [3]) | Activity (Mus musculus [4]) | Activity (Mus musculus [5]) | Activity (Mus musculus [6]) | Activity (Mus musculus [7]) | Activity (Mus musculus [8]) | Activity (Mus musculus [9]) | Activity (Mus musculus [10]) | Activity (Mus musculus [11]) | Activity (Mus musculus [12]) | Activity (Mus musculus [13]) | Activity (Mus musculus [14]) | Activity (Mus musculus [15]) | further results |
| --- | --- | --- | --- | --- | --- | --- | --- | --- | --- | --- | --- | --- | --- | --- | --- | --- |
| CC1(C)C(C)(C)C1(Br)C(N)=O | Non-toxic | Non-toxic | Non-toxic | Non-toxic | Non-toxic | Non-toxic | Non-toxic | Non-toxic | Non-toxic | Non-toxic | Non-toxic | Toxic | Non-toxic | Non-toxic | Non-toxic |  |
| CC1(C)C(C)(C)C1(Br)C(=O)O | Non-toxic | Non-toxic | Non-toxic | Non-toxic | Non-toxic | Non-toxic | Non-toxic | Non-toxic | Non-toxic | Non-toxic | Non-toxic | Non-toxic | Non-toxic | Non-toxic | Non-toxic | Activity (Mus musculus [16]): Non-toxic; Activity (Mus musculus [17]): Non-toxic; Activity (Mus musculus [18]): Non-toxic |
| CCCC(CCC)C(N)=O [VALPROMIDE] |  |  |  |  |  |  |  |  |  |  |  |  |  |  |  | ED50 (Mus musculus [19]): 56 mg/kg; PI (Mus musculus [20]): 1.4; ED50 (Mus musculus [21]): 55 mg/kg; PI (Mus musculus [22]): 1.5; ED50 (Mus musculus [23]): 81 mg/kg; ED50 (Rattus norvegicus [24]): 32 mg/kg; PI (Rattus norvegicus [25]): 2.7; ED50 (Rattus norvegicus [26]): 59 mg/kg; PI (Rattus norvegicus [27]): 1.5; TD50 [28]: 87 mg/kg; ED50 (Mus musculus [29]): 57 mg/kg; PI (Mus musculus [30]): 1.4; ED50 (Mus musculus [31]): 66 mg/kg; PI (Mus musculus [32]): 1.2 |
